Screens deposited in PubChem BioAssay by several laboratories.
AI-2 QS mod: Vibrio harveyi AI-2 quorum sensing modulators, primary screen, JMH597 strain, luminescence/OD600 ratio; Vibrio harveyi JMH597 AI-2 luminescence/OD600 ratio, 9 h; stronger effect = lower value; strain lacks LuxN and CqsS sensors; 0 = neutral-control median; activity change, % at 7.5 µM; 0.4% of 300,000 active; AID 2094, 2009; in the data active means activity change below about -75%, passing the limit was not always enough;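 further: luminescence divided by OD600 gain over 9 h not by final OD600 alone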
pCIP destab: p/CIP-EGFP fusion destabilizers, primary screen, fluorescence, F442A cells; 0.01% of 290,000 active; decrease of EGFP signal, % at 10 µM; AID 1984, 2009; 16 h;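 active means EGFP signal decrease of at least 30% at 10 µM or well 3 SD below plate mean, unless failing retest; inactive means the rest, including hits failing retest or dose response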
PP1 counter: PP1-alpha phosphatase inhibitors, primary screen, counter-screen for PP5 inhibitor project, biochemical, fluorescence, OMFP substrate, single point | 0.9% of 320,000 active | purified PP1alpha | Serine/threonine-protein phosphatase PP1-alpha catalytic subunit (Homo sapiens), P62136 | inhibition, % at 6.7 µM;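 active means inhibition above the mean inhibition of all tested compounds plus 3 SD, computed separately for each screening campaign, cut at about 15% in these data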
T cruzi inh: inhibitors of intracellular T. cruzi growth, primary screen, luminescence, NIH3T3 host cells; T. cruzi beta-gal in NIH3T3, 90 h; inhibition, % (concentration not given with the values); 1.4% of 300,000 active; AID 1885, 2009;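 active means mean inhibition across valid replicates above about 55%, limit read from the data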;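 further: signal also drops with host cell toxicity which is not excluded here; higher percent means less beta-gal luminescence so fewer parasites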
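Material: NIH/3T3 host cells with β-galactosidase reporter T. cruzi; Input: 5,000 host fibroblasts per well; Medium: DMEM, 2% fetal bovine serum; Compound: 50 nL DMSO compound solution per well; Schedule: 3 h host attachment, then at least 90 h co-culture; Detection: luminescent β-galactosidase signal after 60 min lysis.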
UBC13 polyUb: UBC13 polyubiquitin chain formation inhibitors, primary screen, biochemical, TR-FRET, uHTS; 0.47% of 330,000 active; inhibition, % at 20 µM; in the data active means inhibition above about 45%, passing the limit was not always enough
Target sequence (P61088 whole entry, looked up): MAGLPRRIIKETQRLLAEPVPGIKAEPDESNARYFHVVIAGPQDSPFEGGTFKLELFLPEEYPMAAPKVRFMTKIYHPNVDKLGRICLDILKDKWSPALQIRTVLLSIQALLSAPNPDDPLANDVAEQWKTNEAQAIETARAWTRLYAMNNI
PP1 inh confirm: PP1 phosphatase inhibitors, confirmation, biochemical, fluorescence, OMFP substrate, triplicate; shares compounds with PP1 counter; purified PP1alpha; inhibition, % at 6.7 µM; 52% of 1,900 active;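 active means mean PP1 inhibition above a set limit taken from the earlier primary screen, cut at about 15% in these data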
PP5 counter: PP5 phosphatase inhibition by PP1 hits, confirmation, counter-screen for PP1 inhibitor project, biochemical, fluorescence, triplicate; shares compounds with PP1 counter; purified PP5c, OMFP fluorescence; inhibition, % at 6.7 µM; 4% of 1,900 active;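 active means mean PP5 inhibition over triplicate wells above about 9.5% taken from the earlier PP1 screen, limit read from the data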
Target sequence (P53041 whole entry, looked up): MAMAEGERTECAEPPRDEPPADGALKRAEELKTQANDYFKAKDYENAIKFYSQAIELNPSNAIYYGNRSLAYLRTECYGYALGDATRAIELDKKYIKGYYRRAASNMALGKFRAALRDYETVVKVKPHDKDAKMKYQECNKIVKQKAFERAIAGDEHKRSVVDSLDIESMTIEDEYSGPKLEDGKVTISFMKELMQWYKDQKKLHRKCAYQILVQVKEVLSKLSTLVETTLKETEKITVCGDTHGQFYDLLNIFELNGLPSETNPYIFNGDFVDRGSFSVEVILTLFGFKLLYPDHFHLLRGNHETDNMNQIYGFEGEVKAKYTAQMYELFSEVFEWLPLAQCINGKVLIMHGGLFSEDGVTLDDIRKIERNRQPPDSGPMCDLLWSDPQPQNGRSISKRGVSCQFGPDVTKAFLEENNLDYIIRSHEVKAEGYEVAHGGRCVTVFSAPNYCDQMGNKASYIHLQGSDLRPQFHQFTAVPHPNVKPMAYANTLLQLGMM
Casp3 counter: CASP3 inhibitor validation, counterassay for project on UBE2N polyubiquitination blockers, biochemical, one dose. shares compounds with UBC13 polyUb. Recombinant caspase-3, Caspase-Glo 3/7 luminescence, 60 min. inhibition, % at 20 µM. 4% of 1,400 active. AID 488856, 2010;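 active means mean inhibition across replicates above about 26%, limit read from the data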
UBC13 conf: UBC13 polyubiquitination inhibitors, single-point retest, confirmation, biochemical, TR-FRET, single concentration; shares compounds with UBC13 polyUb; inhibition, % at 10 µM; 68% of 1,400 active; AID 488859, 2010; in the data active means inhibition above about 45%
A number is an active result; . = inactive; ? = inconclusive; / = no result given; ! = not active in a repeat. This is a sample that favours compounds with a hit; in the whole collection about 2.8% have one here.

SMILES | AI-2 QS mod | pCIP destab | PP1 counter | T cruzi inh | UBC13 polyUb | Casp3 counter | UBC13 conf | others
CC(OC(=O)C1CCC1)C(=O)Nc1cc(Cl)cc(Cl)c1 (stereo unspecified) | . | / | . | . | . | / | /
CCC(C)(C)c1ccc(OCCCC[n+]2cccc(C)c2C)c(C(C)(C)CC)c1 | . | . | 20 | . | 82 | . | 100 | PP1 inh confirm=.;PP5 counter=.
CCC(C)(C)c1ccc(OCCCC[n+]2ccc(C)cc2)c(C(C)(C)CC)c1 | . | . | 21 | . | 69 | . | 99 | PP1 inh confirm=.;PP5 counter=.
c1ccc(OCCCn2nnc(-c3cccnc3)n2)cc1 | . | . | . | . | . | / | /
CCc1noc(C)c1C(=O)NNC(=O)COc1ccc(C)c(C)c1 | . | / | . | . | . | / | /
CC(=O)Nc1cccc(NC(=O)CSc2ncc(C(=O)Nc3ccc(F)cc3)c(=O)n2C)c1 | . | / | 34 | . | 51 | 97 | . | PP1 inh confirm=.;PP5 counter=.
CCC(C)(C)C1CCC2(CC1)NC(=O)N(CC(=O)NCCc1c[nH]c3ccccc13)C2=O (stereo unspecified) | / | / | . | / | . | / | /
CCOc1cc(CNc2ccc(N3CCCC3)cc2)cc(Cl)c1OC | . | . | . | . | . | / | /
CCCCCCCCCCCCCCCC[n+]1ccc(/C=N/O)cc1 | / | . | 54 | / | 91 | . | 88 | PP1 inh confirm=32;PP5 counter=15
COc1ccc(CCNC(=O)C2CCN(C(=O)c3ccc(Cl)cc3)CC2)cc1OC | . | . | . | . | . | / | /
CC1CCCC(NC(=O)c2cccc(S(=O)(=O)NCc3ccccc3)c2)C1C (stereo unspecified) | / | / | . | / | . | / | /
COC(=O)[C@H]1[C@@H](C)N(Cc2ccccc2)C(=O)N[C@H]1c1ccccc1 | . | / | . | . | . | / | /
NC(N)=N/N=C/c1ccc(OCc2ccc(Cl)cc2)cc1 | . | . | 21 | 61 | 102 | . | 120 | PP1 inh confirm=.;PP5 counter=.
Fc1cccc(-n2cc(-c3ccccc3)c3c(=S)nc[nH]c32)c1 | . | . | . | . | 55.5 | . | ?
COc1cccc2oc3ccc(C#CC4(N)CCCCC4)cc3c(=O)c12 | . | . | . | . | 52.7 | 79.5 | .
CCCCCCCCCCCCCCCC[n+]1ccc(C(N)=O)cc1 | / | . | 41 | / | 89 | . | 99 | PP1 inh confirm=25;PP5 counter=.
CCCCCc1cc(=O)oc2c(C(CCN3CCCCC3)c3ccc(OC)cc3)c(OC)cc(OC)c12 (stereo unspecified) | . | . | . | . | 83.8 | . | 62.8
CC(=O)Nc1ccc(S(=O)(=O)N(C)CC(=O)Nc2ccccc2N2CCOCC2)cc1 | . | . | . | . | . | / | /
C=CC(=O)Nc1cccc(Oc2cc(Cl)nc3[nH]ccc23)c1 | / | / | / | / | . | / | /
COc1ccc(OC)c2sc(N(CCCN(C)C)C(=O)c3ccc(S(=O)(=O)N4CCc5ccccc5C4)cc3)nc12 | . | / | 20 | 60 | 100 | . | 118 | PP1 inh confirm=22;PP5 counter=.
CCOc1ccc(NC(=O)CN(C)C(=O)c2cc(S(=O)(=O)N(C)C)ccc2N2CCCC2)cc1OCC | . | / | . | . | . | / | /
C=CCOc1c(Cl)cc(CNc2ccc(N(C)C)cc2)cc1OC | / | . | . | . | . | / | /
CC1CCN(S(=O)(=O)c2ccc(NC(=O)c3ccncc3)cc2)CC1 | . | . | . | . | . | / | /
CCN(CC)CCOC(=O)c1ccc(N/C=C(/C#N)c2nc(-c3cccc(OC)c3)cs2)cc1 | . | . | 54 | . | 99 | . | . | PP1 inh confirm=.;PP5 counter=.
C[C@@H]1O[C@@H](O[C@H]2[C@H](Oc3cc(O)c4c(c3)OC(c3ccc(O)cc3)CC4=O)O[C@H](CO)[C@@H](O)[C@@H]2O)[C@H](O)[C@H](O)[C@H]1O (stereo partly specified) | . | / | . | . | 97 | . | 100
SMILES | AI-2 QS mod | pCIP destab | PP1 counter | T cruzi inh | UBC13 polyUb | Casp3 counter | UBC13 conf | others
C#CCOCCOCCOCCNc1nc(N2CCN(C(=O)CCCCCCCCCCNC(=O)[C@H](CCCCN)n3cc(C)nn3)CC2)nc(N2CCN(C(=O)CCCCCCCCCCNC(=O)[C@H](CCCN=C(N)N)n3cc(C[C@@H](C)CC)nn3)CC2)n1 | / | / | 53 | / | 123 | . | 127 | PP1 inh confirm=50;PP5 counter=.
COc1ccc(N(C(=O)c2csnn2)C(C(=O)NC2CCCC2)c2cccs2)cc1 (stereo unspecified) | . | . | . | . | . | / | /
CCCCCc1cc(=O)oc2c(C(CCN3CCCC3)c3ccc(N(C)C)cc3)c(OC)cc(OC)c12 (stereo unspecified) | . | . | . | . | 81.7 | . | .
CCOc1ccc(S(=O)(=O)N(CC(=O)N2CCC(C(N)=O)CC2)c2ccc(F)cc2)cc1 | . | . | . | . | . | / | /
Cc1ccc(NC(=O)c2ccc(NCCN)c([N+](=O)[O-])c2)cc1Cl | . | . | . | . | 67.3 | . | 82.9
C#CCOCCOCCOCCNc1nc(N2CCN(C(=O)CCCCCCCCCCNC(=O)Cn3cc(C[C@@H](C)O)nn3)CC2)nc(N2CCN(C(=O)CCCCCCCCCCNC(=O)[C@@H]([C@H](C)CC)n3cc(CCCCCN)nn3)CC2)n1 | / | / | 55 | / | 120 | . | 121 | PP1 inh confirm=44;PP5 counter=.
CCCN1CCN(CCCNC(=O)c2cc3c(s2)-c2c(C)cccc2OC3)CC1 | . | . | . | . | 49 | . | 57
CCCCCCCCCCCCCCCC[n+]1cccc(C(=O)N(CC)CC)c1 | . | . | 31 | . | 70 | . | 94 | PP1 inh confirm=.;PP5 counter=.
C#CCOCCOCCOCCNc1nc(N2CCN(C(=O)CCCCCCCCCCNC(=O)[C@H]([C@@H](C)CC)n3cc(CCCCN=C(N)N)nn3)CC2)nc(N2CCN(C(=O)CCCCCCCCCCNC(=O)[C@@H]([C@H](C)O)n3cc(C)nn3)CC2)n1 | / | / | 56 | / | 123 | . | 125 | PP1 inh confirm=47;PP5 counter=.
COc1ccc(CC(=O)N2CCN(S(=O)(=O)c3cc(Cl)ccc3Cl)CC2)cc1 | / | / | . | / | . | / | /
COc1ccc(C(C)(C)C)cc1NC(=O)C1=CC=CN2CCS(=O)(=O)N=C12 | / | / | / | / | 50 | . | .
CC(C)Oc1ccccc1C1Nc2ccccc2C(=O)N1c1ccc2c(c1)OCCO2 (stereo unspecified) | . | . | . | . | . | / | /
CCOc1ccc(NC(=O)CSc2nnc(C3CC3)n2C)cc1S(=O)(=O)N1CCCCC1 | / | / | . | / | . | / | /
CCN(CC)CCOc1ccc(/C(=C(/Cl)c2ccccc2)c2ccccc2)cc1 | . | . | 19! | . | 73 | . | 56 | PP1 inh confirm=.;PP5 counter=.
CSCc1nnc(NC(=O)c2ccc(S(=O)(=O)N(C)C)cc2)o1 | . | . | . | . | . | / | /
C#CCOCCOCCOCCNc1nc(N2CCN(C(=O)CCCCCCCCCCNC(=O)[C@@H](CCSC)n3cc(CCO)nn3)CC2)nc(N2CCN(C(=O)CCCCCCCCCCNC(=O)[C@H](CCCN=C(N)N)n3cc(C[C@@H](C)CC)nn3)CC2)n1 | / | / | 49 | / | 128 | . | 123 | PP1 inh confirm=39;PP5 counter=.
